A selection: hits, their analogues and other compounds. The true share with any hit is near 2.5%.
SENP7 inh: blocks the human protease SENP7. Q9BQF6. recombinant SENP7, Z-RLRGG-aminoluciferin luminescence, 40 min. inhibition, % at 5 µM. 1.5% of 330,000 active. AID 434973;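 active = inhibition above about 50% at the single test dose, limit read from the data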;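 also: plate controls were DMSO with enzyme for no effect and no enzyme buffer wells for full effect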
Target sequence (Q9BQF6 706-1050 limits assumed): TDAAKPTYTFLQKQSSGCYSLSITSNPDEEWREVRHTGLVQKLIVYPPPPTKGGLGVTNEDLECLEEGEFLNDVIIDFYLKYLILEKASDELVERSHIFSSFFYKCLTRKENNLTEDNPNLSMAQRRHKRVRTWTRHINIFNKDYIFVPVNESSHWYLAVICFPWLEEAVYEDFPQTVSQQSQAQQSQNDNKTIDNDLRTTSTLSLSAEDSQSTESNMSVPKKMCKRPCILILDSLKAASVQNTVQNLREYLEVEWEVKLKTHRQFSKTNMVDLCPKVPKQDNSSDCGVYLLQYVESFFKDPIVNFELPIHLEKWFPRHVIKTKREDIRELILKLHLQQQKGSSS
SENP6 inh: inhibitors of human SENP6 protease; Q9GZR1; 1.8% of 330,000 active; Recombinant SENP6 catalytic domain, aminoluciferin luminescence; inhibition, % at 10 µM;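 active = inhibition above about 50% at the single tested dose, limit read from the data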;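 also: plate controls were DMSO wells with enzyme for no effect and DMSO wells lacking enzyme for full effect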
SENP8 block-1: inhibitors of human SENP8 protease; Q96LD8; recombinant SENP8, Nedd8 substrate fluorescence; inhibition, % at 20 µM; 0.64% of 360,000 active; in the data active = inhibition mostly above about 40%, no sharp cut-off; inactive = mostly below about 27%
SENP8 block-2: blocks the human protease SENP8; Q96LD8; purified SENP8, Z-RLRGG-aminoluciferin cleavage, luminescence; inhibition, % at 10 µM; 1.2% of 330,000 active; in the data active = inhibition above about 50%
SENP1 FRET inh: SENP1 (human) catalytic domain inhibition. 0.21% of 360,000 active. recombinant SENP1 catalytic domain, CyPet-SUMO1-YPet FRET cleavage. inhibition, % at 10 µM. AID 624204;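 active = inhibition at least 30% at 10 µM, raw YFP signal under a set limit, fluorescence ratio 0.5 to 1.5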;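 also: 0% = enzyme with DMSO and 100% = no enzyme wells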
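Test system: recombinant human SENP1 catalytic domain, His6-tagged / Medium: pH 8 Tris buffer with EDTA, NaCl, BME, BSA, NP40, catalase / Also added: SUMO1 FRET substrate flanked by Cypet and Ypet, 25 nM / Times: 50 min reaction at room temperature / Signal: FRET, CFP and YFP emission / Control set: no-enzyme low control and enzyme-plus-DMSO high control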
SENP8 confirm: human SENP8 inhibition, confirmed. shares compounds with SENP7 inh. Recombinant SENP8, Z-RLRGG-aminoluciferin luminescence, 60 min. inhibition, % at 12.5 µM. 40% of 6,200 active. AID 488912;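 active = mean inhibition across replicates above about 50%, limit read from the data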
SENP6 conf: human SENP6 inhibition, confirmed; 58% of 6,200 active; shares compounds with SENP7 inh; inhibition, % at 12.5 µM; recombinant SENP6, Z-RLRGG-aminoluciferin luminescence
SENP7 confirm: confirmation of human SENP7 protease inhibitors | recombinant SENP7, Z-RLRGG-aminoluciferin luminescence, 40 min | shares compounds with SENP7 inh | 69% of 6,200 active | inhibition, % at 12.5 µM
Casp3 select: inhibits human caspase-3 in SENP selectivity test | shares compounds with SENP7 inh | purified caspase-3, Z-DEVD-aminoluciferin luminescence, 60 min | inhibition, % at 12.5 µM | 60% of 6,200 active | AID 488918;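 active = mean inhibition above about 50%, limit read from the data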;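 also: plate controls were enzyme with DMSO for no effect and wells without caspase-3 for full effect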
Target sequence (P42574 28-227 limits assumed): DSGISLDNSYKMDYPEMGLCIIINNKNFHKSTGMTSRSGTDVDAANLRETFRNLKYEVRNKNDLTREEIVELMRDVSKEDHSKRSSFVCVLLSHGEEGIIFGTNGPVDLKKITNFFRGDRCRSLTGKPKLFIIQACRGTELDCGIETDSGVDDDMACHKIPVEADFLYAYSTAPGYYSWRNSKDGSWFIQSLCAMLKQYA
SENP luc ctr: luminescence interference (SENP counter-screen); shares compounds with SENP7 inh; Pre-incubated SENP8/Z-RLRGG-aminoluciferin, luciferase luminescence interference; inhibition, % at 12.5 µM; 39% of 6,200 active;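 active = mean inhibition above about 50% when retested at one dose, limit read from the data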;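 also: plate controls were DMSO wells with completed reaction for no effect and substrate without enzyme for full effect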
The depositor's hits bear a star; . = not tested or not shown.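 The calls were made as follows, unless noted: active = mean inhibition above about 50% in the one-dose retest (limit read from the data); inactive = the rest.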

SMILES	SENP7 inh	SENP6 inh	SENP8 block-1	SENP8 block-2	SENP1 FRET inh	SENP8 confirm	SENP6 conf	SENP7 confirm	Casp3 select	SENP luc ctr
c1ccc2cc(N3CCCCC3)ccc2c1	.	.	-483	.	1	.	.	.	.	.
COC(=O)c1ccc(NC(=O)Cc2ccc(F)cc2)cc1	1	-10	13	-7	0	.	.	.	.	.
CC(C)(C)C(=O)N1CCN(c2ccc(NC(=O)c3ccco3)cc2)CC1	0	-22	2	-2	2	.	.	.	.	.
Cc1ccc(C)c(NC(=S)c2nc3ccccc3s2)c1	-14	-27	26	-18	2	.	.	.	.	.
CCCOc1ccc(C(=O)Nc2cccnc2)cc1	69*	70*	0	37	0	54*	52*	86*	83*	69*
Fc1ccc2nc(N3CCCC3)sc2c1	56*	31	4	44	-1	-8	46	85*	69*	15
O=C(Nc1nnc(-c2ccco2)s1)c1ccccc1	0	68*	-236	50	-10	16	54*	85*	77*	28
CCCCN1C(=O)C(=Nc2cccc3cnccc23)c2ccccc21	81*	87*	-398	11	0	-10	-3	-7	-2	-7
CN(c1ccccc1)S(=O)(=O)c1cccc(C(=O)Nc2ccc3c(c2)CCC3)c1	8	6	13	4	2	.	.	.	.	.
CCOC(=O)c1sc(=NC(=O)c2ccc(Cl)s2)n(C)c1C	53*	-24	-402	8	-47	13	12	28	23	12
COc1ccc2nc(NC(=O)CSc3cn[nH]n3)sc2c1	7	50*	-5	11	0	31	28	65*	62*	60*
O=C(Nc1ccc(F)c(Cl)c1)c1cccnc1	6	24	6	-3	0	.	.	.	.	.
COc1ccccc1C(=O)Nc1ccc2ccccc2c1	36	50	4	36	-1	.	.	.	.	.
COc1ccc(-c2nc3c(Br)c(N)c(Br)cc3o2)cc1	80*	4	-56	4	-3	-8	-12	12	38	-11
C=CCn1c(-c2cc3cccc(OC)c3o2)n[nH]c1=S	-7	-23	-421	-9	0	.	.	.	.	.
C/C=C\C=C/C(=O)Nc1cccc(C2=NOC3(C2)C[C@H](C(N)=O)N(C(=O)Cc2ccc([N+](=O)[O-])cc2)C3)c1 (some centres undefined)	0	-5	9	1	-3	.	.	.	.	.
CCc1ccc(C2=NN(C(C)=O)C(c3ccco3)C2)cc1 (centres undefined)	81*	82*	-1	83*	2	92*	92*	99*	90*	92*
NC(=O)c1nc(-c2ccco2)nc2c1[nH]c(=O)n2-c1ccc(Cl)c(Cl)c1	-4	3	-489	3	-4	.	.	.	.	.
O=C(CNC(=O)c1ccccc1F)c1ccccc1	51*	54*	11	27	1	44	43	81*	79*	53*
c1ccc(CC2CCN(C3=Nc4cccc5cccc3c45)CC2)cc1	16	73*	-5	24	60	8	1	-4	-7	-7
Clc1ccc(COn2c(-c3ccc(Cl)cc3)nc3ccccc32)cc1	-5	18	0	4	2	.	.	.	.	.
c1ccc2c(c1)CCN(c1nc3cc4c(cc3s1)OCCO4)C2	99*	97*	-340	96*	-7	98*	99*	102*	97*	83*
Cc1cc2ncc(-c3ccccc3)nc2cc1C	97*	95*	-6	95*	2	97*	99*	102*	96*	92*
Cc1cccnc1NC(=O)c1ccc(COc2ccccc2)o1	-2	-6	-5	9	2	.	.	.	.	.
CC1CN(C(=O)CCC(=O)N2CCOCC2)c2ccccc2O1 (centres undefined)	14	-10	7	-9	3	.	.	.	.	.
SMILES	SENP7 inh	SENP6 inh	SENP8 block-1	SENP8 block-2	SENP1 FRET inh	SENP8 confirm	SENP6 conf	SENP7 confirm	Casp3 select	SENP luc ctr
CCCCN(S(=O)(=O)c1ccccc1)S(=O)(=O)c1ccccc1	0	-11	2	2	1	.	.	.	.	.
C=C(C)C(=O)N1CCN(C(=O)C(=C)C)c2ccccc21	.	.	20	.	0	.	.	.	.	.
CCOC(=O)c1sc(=NC(=O)c2cccs2)n(C)c1C	55*	-21	-427	4	-1	17	10	17	45	1
CC(C)CCNC(=O)C(c1cccnc1)N(CCc1ccccc1)C(=O)Cn1nnc2ccccc21 (centres undefined)	7	8	22	5	3	.	.	.	.	.
COc1ccccc1NC(=O)COC(=O)c1c(C)nn(-c2ccccc2)c1C	97*	93*	5	95*	2	96*	96*	101*	95*	75*
CCOc1ccc(/C=C/C2=NNC(=O)CC2)cc1	74*	70*	-5	55*	1	-24	52*	88*	86*	68*
CCOC(=O)Nc1nc2ccccc2s1	38	40	15	12	2	.	.	.	.	.
N=C1S/C(=C\c2ccco2)C(=O)N1c1nccs1	-6	58*	14	53*	-7	-14	-1	23	31	2
CNC(=O)/C(C#N)=c1\s/c(=C/C(=O)OC)c(=O)n1-c1ccccc1	-12	-12	8	-2	1	.	.	.	.	.
Clc1ccccc1C=NNc1ccccn1	.	.	9	.	1	.	.	.	.	.
C/C(=N\NC(=O)c1cc(Br)ccc1O)c1ccccn1	56*	87*	-88	78*	0	41	85*	84*	91*	29
O=C(Nc1nnc([C@H]2C[C@H](O)[C@@H](CO)O2)s1)c1cccc(OC(F)(F)F)c1	.	.	1	.	7	.	.	.	.	.
COCCCN1C(=O)C(CC(=O)NCC2CCCCC2)CC(C(=O)N2CCOCC2)=C1C (centres undefined)	.	.	15	.	2	.	.	.	.	.
Cc1ccc(/C=C2/CCc3c([nH]c4ccccc34)C2=O)cc1	68*	49	-167	27	-16	-8	6	9	13	-6
CC(/C=C/c1ccc(O)cc1)=N/O	85*	91*	2	81*	1	86*	84*	96*	93*	86*
O=C(c1ccccc1)c1cnc(-c2ccccc2)s1	96*	93*	6	89*	0	54*	50	73*	62*	20
